Screening data from PubChem BioAssay.
Most compounds without a hit are left out; they make up all but 1.5% or so of the library.
TRAIL sens C8 – viability loss with TRAIL in NB7+C8 cells, primary screen, TRAIL sensitizer project, cell-based, ATPlite luminescence | inhibition (viability loss, TRAIL sensitization), % at 10 µM | 1% of 360,000 active | AID 624354, 2012;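 active = compounds causing at least 50% loss of cell viability in the single-dose screen, relative to plate controls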
FLuc stim CS – FLuc activators, initial screening, artefact control for FLuc-dependent activation tests, biochemical, ATPlite luminescence; ATPlite luciferase biochemical, 10 min; 0 = ATP-free wells, 1 = DMSO control; activation factor at 10 µM; 200,000 tested, under 10 active;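 active = luciferase activation factor, scaled between plate controls, of at least 2 with compound at 10 µM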
Target sequence (P08659 whole entry, looked up): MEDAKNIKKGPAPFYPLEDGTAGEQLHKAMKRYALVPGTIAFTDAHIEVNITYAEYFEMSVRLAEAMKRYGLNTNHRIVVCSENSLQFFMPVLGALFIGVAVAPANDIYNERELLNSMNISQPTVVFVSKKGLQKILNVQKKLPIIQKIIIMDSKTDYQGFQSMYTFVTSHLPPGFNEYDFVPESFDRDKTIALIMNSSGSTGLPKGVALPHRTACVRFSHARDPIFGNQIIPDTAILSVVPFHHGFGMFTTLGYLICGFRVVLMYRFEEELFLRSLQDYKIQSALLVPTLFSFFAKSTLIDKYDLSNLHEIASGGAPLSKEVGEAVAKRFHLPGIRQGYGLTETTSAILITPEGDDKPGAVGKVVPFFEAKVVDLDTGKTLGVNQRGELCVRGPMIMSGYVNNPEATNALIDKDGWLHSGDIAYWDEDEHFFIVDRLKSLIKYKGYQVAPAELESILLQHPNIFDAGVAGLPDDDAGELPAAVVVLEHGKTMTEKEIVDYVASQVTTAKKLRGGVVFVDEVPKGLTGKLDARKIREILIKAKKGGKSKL
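System: luciferase plus luciferin reagent, cell-free; medium: PBS as buffer for the ATP substrate; dosing: test compounds dosed from 2 mM stocks in 100% DMSO; timing: 10 min post-reagent at room temperature; measured by: luminescence measurement of luciferase light output; evaluation: luciferase activation, seen as luminescence increase over controls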
PPC-1+TRAIL kill – compounds killing PPC-1 cancer cells with TRAIL present, primary screen, TRAIL potentiator project, ATPLite luminescence, uHTS | PPC-1 cells + TRAIL, ATPLite viability luminescence | cell killing (% activity), % at 4 µM or 5 µM | 0.41% of 220,000 active | AID 1443, 2008;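 active = cell killing above 50% in the first pass at 4 µM, then a duplicate retest at 5 µM averaging 50% or more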;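 note: plate controls were cells with TRAIL plus DMSO for no effect and medium-only wells lacking cells for full effect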
FLuc inhib CS – firefly luciferase enzyme inhibitors, primary screen, artefact control for luciferase-based inhibitor screens, biochemical, luminescence, ATPLite | inhibition, % at 10 µM | 1.5% of 200,000 active | AID 1006, 2008 | Luciferin 4-monooxygenase (Photinus pyralis), P08659 | 10 min;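 active = inhibition above about 50% when tested at 10 µM, limit read from the data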
PPC-1 tox – cytotoxicity in PPC-1 cells, confirmation, cytotoxicity control for TRAIL apoptosis potentiator project, cell-based, ATP content luminescence | 50% of 1,200 active | cytotoxicity, % at 5 µM | PPC-1 viability, ATPlite luminescence, overnight | shares compounds with PPC-1+TRAIL kill;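 active = reconfirmed compounds whose average cytotoxicity reaches 50% or more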;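 note: 0% = DMSO-treated cells and 100% = wells holding medium but no cells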
* = called active by the depositor; / = not tested or not shown.

SMILES	TRAIL sens C8	FLuc stim CS	PPC-1+TRAIL kill	FLuc inhib CS	PPC-1 tox
COc1cccc2nc3cc(C)c(C)cc3nc12	68*	/	70*	/	68*
COCCOC(=O)CSc1ncccc1-c1nc2cc(C)c(C)cc2[nH]1	65*	0.3	57*	75*	59*
CS(=O)(=O)c1ccc2nc(NC(=O)c3cccs3)sc2c1	81*	0.1	75*	91*	76*
COc1ccc(C(=O)Nn2c(SCC(=O)NCc3ccco3)nc3ccccc3c2=O)cc1	33	0.5	34	54*	35
Cn1cccc1C(=O)C(=O)Nc1cc(Cl)cc(Cl)c1	19	1	25	0	/
Cc1ccc(/C=N/NC(=O)c2n[nH]c3c2CCCC3)cc1	17	/	4	/	/
COc1cc(C(=O)Nc2cccc(-c3cn4cccnc4n3)c2)cc(OC)c1OC	-4	0.9	17	9	/
CCCC(=O)N(Cc1cc(=O)[nH]c2ccccc12)c1cccc(C)c1	8	/	/	/	/
CC1CN(C(=O)c2ccc3c(c2)OCO3)CC(C)O1 (stereo unspecified)	-5	1	-1	-2	5
CCC(=O)Nc1cc2nn(-c3ccccc3)nc2cc1Cl	64*	0.3	60*	74*	60*
c1ccc(-c2nc(-c3ccccn3)no2)cc1	75*	0.1	72*	90*	66*
O=C(ONC1=NCCCCC1)c1c(F)cccc1F	41	1.1	17	-7	/
Cc1nc2cc(OC3(C)CCN(Cc4ccc(OC(F)(F)F)cc4)C3)ccc2s1 (stereo unspecified)	-4	/	/	/	/
CN1C(=O)[C@@H]2[C@H](C1=O)[C@@H]1C(=O)Nc3ccccc3C(=O)N1[C@@H]2c1ccc(Br)cc1	-23	/	/	/	/
Cc1nn(Cc2ccccc2)c(C)c1CNC(=O)CN=C1NS(=O)(=O)c2ccccc21	4	/	/	/	/
C/C(=N\NC(=O)c1ccc(Cl)cc1)c1cccs1	75*	0.1	63*	90*	64*
CCc1nc2ccc(C(=O)NCCN3CCNC3=O)cn2c1N(CCC(C)C)CCN(C)C	1	/	/	/	/
Cc1cc(C(=O)CCl)c(C)n1CCc1ccccc1	/	1	25	-2	/
CC(C(=O)Nc1ccccc1F)N1CCN(S(=O)(=O)c2ccc(C(F)(F)F)cc2)CC1 (stereo unspecified)	11	/	/	/	/
CN=c1scc(C)n1/N=C/c1cc(Br)c(O)c(Br)c1	4	0.7	10	32	/
CC(/C=N/NC(=O)c1ccco1)=C\c1ccccc1	69*	0.1	63*	90*	63*
CCCCOc1ccc(S(=O)(=O)NC(=O)C2(C)CCN2C(=O)CCc2ccccc2)cc1 (stereo unspecified)	-8	/	/	/	/
CC(=O)C(Cc1ccccc1)NC(=O)COC(=O)c1cc(S(=O)(=O)N2CCOCC2)ccc1F (stereo unspecified)	-5	/	/	/	/
CN(C)S(=O)(=O)c1ccc(C(=O)Nc2cccc(C(=O)O)c2)cc1	2	1	6	2	-7
CN(Cc1ccc(C(C)(C)C)cc1)C(=O)c1ccc2c(=O)n3c(nc2c1)CCC3	-2	/	/	/	/
SMILES	TRAIL sens C8	FLuc stim CS	PPC-1+TRAIL kill	FLuc inhib CS	PPC-1 tox
Cc1nn(CC(=O)N2CCC(C(N)=O)CC2)c(=O)c2nn(-c3ccccc3)c(C)c12	11	/	/	/	/
O=C(N/N=C/c1cccc([N+](=O)[O-])c1)c1ccc2c(c1)OCCO2	68*	0.2	68*	84*	68*
O=C(/C=C\Nc1ccccn1)c1ccccc1	56*	0.1	55*	89*	54*
CC(=O)Nc1ccc(NC(=O)Cn2cc3c(n2)CCCC3)cc1	-13	1	-5	-1	13
O=C(NCCOc1ccc(F)cc1)C1CCC(=O)N(CC2CCCCC2)C1 (stereo unspecified)	6	/	/	/	/
Cc1ccc(C(=O)O)c(C(=O)Nc2nc3ccccc3s2)c1	14	/	/	/	/
Cc1cccc(-n2ncc3c(N4CCC5(CC4)OCCO5)ncnc32)c1	20	/	-11	/	/
COc1ccccc1CC(=O)NNC(=O)c1ccco1	-5	/	/	/	/
CCOC(=O)c1sc(NC(=O)c2cc(-c3ccc(C)cc3)nc3ccccc23)c(C#N)c1C	47	1	19	3	/
CCN(Cc1ccccc1)C(=O)C1CCN(C(=O)Nc2ccccc2)CC1	14	/	/	/	/
CN(C)c1ccc(/C=C2\SC(=O)N(CCc3nnc(N)s3)C2=O)cc1	81*	/	65*	/	68*
CCS/C(N)=N/N=C/c1cc(C)ccc1O	72*	0.1	62*	90*	64*
Cc1ccc(-c2nc(-c3ccccn3)no2)cc1Cl	87*	0	88*	95*	88*
O=C(c1ccc(F)cc1Cl)N(Cc1ccco1)C1CCS(=O)(=O)C1 (stereo unspecified)	1	/	/	/	/
CCc1ccc(Nc2nnc(SCC(=O)NCCN3C(=O)CSC3=O)s2)cc1	58*	0.2	45	84*	45
CC(=O)Cc1cc(O)c2ccccc2c1OC(=O)c1ccccc1	3	1	12	-5	11
N#Cc1ccc(CN2CCN(C(=O)c3ccc(S(=O)(=O)NCc4ccco4)cc3)CC2)cc1	9	/	/	/	/
O=S1(=O)N=C(Nc2nc3c(s2)CCCC3)c2ccccc21	75*	0.1	60*	87*	60*
CCOC(=O)c1sc(NC(=O)c2cccs2)cc1C	49	0.3	60*	71*	60*
Cc1cccc(C)c1NC(=O)C1(C)CN(S(C)(=O)=O)CC(=O)N1CCCN1CCOCC1 (stereo unspecified)	6	/	/	/	/
O=C(NCc1ccncc1)C1CCN(S(=O)(=O)c2ccc(Cl)c(C(F)(F)F)c2)CC1	-4	/	/	/	/
Cc1ccc(-n2c(C)cc(C(=O)COC(=O)C3=NNC(=O)CC3)c2C)cc1	2	0.9	-36	8	/
O=C(Nc1ccc2c(c1)OCCO2)c1ccccn1	75*	0.1	43	93*	53*
O=C(N/N=C/c1cccs1)c1n[nH]c2c1CCCC2	74*	/	56*	/	46
FC(F)(F)c1cnc(-c2cnc(-c3ccncc3)nc2)c(Cl)c1	16	0.9	13	13	/
SMILES	TRAIL sens C8	FLuc stim CS	PPC-1+TRAIL kill	FLuc inhib CS	PPC-1 tox
CCCNC(=O)c1ccc(-c2nc3ccccc3s2)s1	83*	0.1	70*	90*	77*
C[n+]1c(/C=C/c2ccc3c(c2)OCO3)ccc2ccccc21	-1	0.9	/	6	/
CN(C)S(=O)(=O)c1ccc(-c2ccccc2)cc1	-2	1.1	-21	-9	-19
Cc1ccnc(N/C=C/C(=O)c2ccc(Br)cc2)c1	44	/	/	/	/
CC(C)N1CCCC(C)(C(=O)Nc2nc3ccccc3[nH]2)C1 (stereo unspecified)	1	/	/	/	/
COC(=O)C1C(=O)c2c([nH]c(C(=O)OCCOC(C)C)c2C)CC1C (stereo unspecified)	/	0.7	-9	30	-2
